Source: PubChem BioAssay (SRMLSC)
Only a selection was taken, and hits are over-represented in it overall.
PTEN del growth – growth suppressors of cells with PTEN tumor suppressor deletion; HCT116 PTEN-null viability, CellTiter-Glo, 60 h; hits give low values; viability, % at 10 µM; 1.2% of 140,000 active; AID 827;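 active means viability at or below a set limit, 4 SD under the median of all tested compounds, cut at about 3.7% in these data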;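 further: PTEN knockout HCT116 line with beta catenin targeted HCT116 as companion control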
bCat KO growth – beta-catenin-lacking colon tumor cell growth suppression; HCT116 beta-catenin knockout viability, CellTiter-Glo, 60 h; hits give low values; viability, % at 10 µM; 1.5% of 140,000 active; AID 818;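 active means viability at or under a set limit, the compound median less 4 SD, cut at about 6% in these data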;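 further: 0% = Hyamine 1622 control at 20 µM and 100% = untreated cell control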
HUVEC inhibit – blocks proliferation of human endothelial cells; HUVEC proliferation, CellTiter-Glo luminescence, 72 h; hits give low values; viability, % at 10 µM (by protocol); 1.1% of 86,000 active; AID 648;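 active means viability at or below 30%; inactive means viability above 30%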;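 further: 100% = median luminescence of DMSO-only cell control wells on each plate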
Fibroblast inh – blocks proliferation of human lung fibroblasts | LL 47 human lung fibroblast viability, ATP luminescence; hits give low values | AID 719 | viability, % at 10 µM | 1.1% of 85,000 active;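 active means viability at or below 50% in the single dose screen; inactive means viability above 50%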;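 further: compound exposure lasted 72 h before the ATP readout; 100% = median luminescence of untreated cell-only wells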
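Material: Human LL 47 lung fibroblast cells | Input: 1,150 cells/well | Buffer or medium: IMEM plus 15% FBS | Compound dosing: 0.1% DMSO in all compound wells | Times: Overnight cell rest, 72 h compound treatment at 37 °C | Signal: CellTiter-Glo luminescence measuring cellular ATP | Measure: % viability versus median cells-only luminescence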
H69AR inhibit – growth inhibitors of human H69AR lung tumor cells; H69AR lung tumor viability, ATP luminescence, 72 h; hits give low values; viability, % at 10 µM; 6% of 85,000 active; AID 598;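 active means viability at or below 40%; inactive means viability above 40%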;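 further: multidrug resistant small cell line overexpressing MRP-1 efflux transporter; 100% = mean luminescence of untreated control wells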
* marks the source's active call; other numbers are inactive results; . = no result shown.

SMILES | PTEN del growth | bCat KO growth | HUVEC inhibit | Fibroblast inh | H69AR inhibit
CCOc1ccc(C(C)(C)C)cc1S(=O)(=O)N1CCOCC1 | 79.1 | 77.0 | 90.4 | 97.3 | 79.7
O=C(O/N=C\c1ccc(N2CCCCC2)c([N+](=O)[O-])c1)c1ccc(Cl)cc1Cl | 91.0 | 94.6 | . | . | .
COc1ccc(C2C=C(c3ccc(C)c(C)c3)Nc3ncnn32)c(OC)c1OC (centres undefined) | 38.9 | 40.4 | 61.8 | 62.2 | 25.0*
CCCCNc1c(N2CCN(C(=O)OCC)CC2)c(=O)c1=O | 93.6 | 98.8 | 105.9 | 103.2 | 89.6
COc1ccc(/C=C/C(=O)NC(=S)NNC(=O)Cc2cccs2)cc1OC | 65.3 | 69.7 | . | . | .
COc1ccc(N2CCN(C(=O)C3CCCO3)CC2)cc1 (centres undefined) | 89.3 | 83.8 | 102.7 | 101.0 | 95.6
CC(CCc1ccccc1)NC(=O)c1ccc(NC(=O)c2ccccc2)cc1 (centres undefined) | 95.7 | 95.0 | . | . | .
CCC(=O)N1CCN(c2ccc(NC(=O)c3cc4ccccc4o3)cc2Cl)CC1 | 3.1* | 2.5* | 2.9* | 42.5* | 10.3*
CCOc1ccc2[nH]c(=O)c(CN(Cc3cccs3)Cc3nnnn3C(C)(C)C)cc2c1 | 23.5 | 32.8 | 69.0 | 67.1 | 7.3*
CCCC(=O)N1CCN(c2ccc(NC(=O)c3cc4ccccc4o3)cc2Cl)CC1 | 96.3 | 105.4 | 2.1* | 16.1* | 13.5*
COc1cccc(/C=N\n2c(C)nnc2C)c1OC | 94.8 | 97.6 | . | . | .
O=c1c2c3nc4ccccc4nc3n(/N=C/c3ccco3)c2ncn1CCC1=CCCCC1 | . | . | 28.7* | 96.7 | 73.8
Cc1c(OCc2ccccc2)c(=O)ccn1Cc1ccc(Cl)cc1 | 63.0 | 54.6 | 63.4 | 85.1 | 3.9*
O=C(Nc1cc(N2CCOCC2)ncn1)Nc1cccc2ccccc12 | 51.5 | 53.1 | 74.8 | 96.6 | 32.5*
COCCCN=C1NN=C(c2cc(C)n(Cc3ccco3)c2C)CS1 | 16.5 | 10.8 | . | . | .
N/C(=N\OC(=O)Nc1ccc(Cl)cc1)c1ncc(C(F)(F)F)cc1Cl | 84.4 | 78.0 | 66.7 | 106.0 | 31.7*
C=CCNC(=O)c1ccccc1NC(=O)c1ccccc1C | 1.0* | 0.8* | 97.1 | 96.5 | 83.4
COc1ccc(OC)c(-c2cc(C(=O)N3CCN(c4ncccn4)CC3)c3ccccc3n2)c1 | 63.3 | 75.8 | 57.6 | 87.9 | 29.7*
CCN1/C(=C(\O)c2ccccc2)C(=O)c2ccccc2S1(=O)=O | 62.2 | 52.1 | 62.0 | 89.0 | 32.6*
CCSc1nnc(NC(=O)NC(C)(C(F)(F)F)C(F)(F)F)s1 | 83.5 | 86.1 | . | . | .
CCOc1nc(-c2ccccc2)ccc1-c1noc(-c2ccc(OC)c(OC)c2)n1 | . | . | 70.6 | 99.0 | 31.7*
O=S(=O)(c1ccc2nc(SCc3ccc(Cl)cc3)[nH]c2c1)N1CCOCC1 | 79.4 | 84.5 | . | . | .
COc1ccc2c(C)nc(Nc3nc(C)cc(=O)[nH]3)nc2c1 | . | . | 2.6* | 8.6* | 22.7*
CC1CCc2c(sc3ncn4c(SCC(=O)NCc5ccco5)nnc4c23)C1 (centres undefined) | 72.3 | 61.9 | 88.1 | 101.9 | 10.1*
Cc1ccc2oc(C(=O)Nc3nnc(C)s3)c(C)c2c1 | 81.2 | 73.5 | 74.5 | 99.6 | 82.5
SMILES | PTEN del growth | bCat KO growth | HUVEC inhibit | Fibroblast inh | H69AR inhibit
N#Cc1c(Nc2ccc(F)cc2)sc(C(=O)c2ccc(F)cc2)c1N | 93.3 | 91.7 | . | . | .
CN(C)c1ccc(O)c2c1CC1CC3[C@@H](N(C)C)C(=O)C(C(N)=O)=C(O)[C@]3(O)C(=O)C1=C2O (some centres undefined) | 66.1 | 70.7 | 93.0 | 83.6 | 34.5*
COc1ccc(OC)c(S(=O)(=O)Nc2ccc(O)c3ccccc23)c1 | 2.0* | 1.8* | 2.3* | 54.9 | 1.9*
CC(C)CC(=O)Nc1nc2ccc(S(=O)(=O)N3CCOCC3)cc2s1 | 36.4 | 38.6 | 67.0 | 79.8 | 27.1*
Cn1c(N)cc(=O)n(Cc2ccccc2)c1=O | 99.0 | 94.5 | . | . | .
Cc1ccc(NC(NC(=O)c2ccccn2)C(Cl)(Cl)Cl)cc1 (centres undefined) | 67.8 | 73.6 | . | . | .
COc1ccc(CCNC(=O)CCC(=O)N2CCN(S(=O)(=O)c3ccc(Cl)cc3)CC2)cc1OC | 70.3 | 75.3 | 102.2 | 100.1 | 100.5
CCOC(=O)N1CCC(Nc2ncnc3c2cnn3-c2ccccc2)CC1 | 92.0 | 93.1 | 92.9 | 98.8 | 28.1*
CN1CCN(C(=O)c2ccc(C(C)(C)C)cc2)CC1 | 116.6 | 101.7 | 112.9 | 96.2 | 90.2
Cc1cccc(C(=O)Nc2ccc(C(=O)/C=C/c3cccnc3)cc2)c1 | 1.6* | 1.4* | . | . | .
CC(CN1CCOCC1)OC(=O)C(c1ccccc1)c1ccccc1 (centres undefined) | 96.5 | 84.0 | 92.3 | 95.9 | 85.8
O=C(c1cc(-c2cccs2)nc2ccccc12)N1CCN(S(=O)(=O)c2ccccc2)CC1 | 78.5 | 77.0 | 78.4 | 102.7 | 94.4
CS(=O)(=O)c1ccc2nc(NC(=O)Cc3ccccc3)sc2c1 | . | . | 92.4 | 99.8 | 72.2
CCN1CCN(c2ccc(NC(=O)c3ccc4c(c3)[nH]c(=O)n4Cc3ccc(F)cc3)cc2)CC1 | 1.8* | 3.4* | . | . | .
Cc1cccc(/C(N)=N/OC(=O)CCc2ccccc2)c1 | 93.3 | 87.7 | . | . | .
CCOC(=O)C1=C(O)/C(=C/c2cn(CC(=O)NCC3CCCO3)c3ccccc23)SC1=Nc1ccc(C)cc1 (centres undefined) | . | . | 11.6* | 26.8* | 22.6*
Cn1c(C(=O)O)c(CC(=O)Nc2ccccc2F)c2ccccc21 | 100.4 | 94.4 | 79.1 | 91.1 | 96.1
COc1ccccc1C(=O)NC(=Nc1nc2ccccc2o1)NC(=O)c1ccccc1OC | 2.1* | 2.5* | 14.4* | 71.1 | 18.4*
COc1ccc(NC(=O)CSc2nnc(-c3ccccc3C)n2N)cc1OC | 102.5 | 98.3 | 102.5 | 103.1 | 94.9
Cc1ccccc1C(=O)Nc1nnc(-c2ccc(C(C)(C)C)cc2)s1 | 61.4 | 68.5 | . | . | .
CC(C)(C)C1=CC(=O)C(N2CCOCC2)=CC1=O | 2.0* | 2.0* | . | . | .
COc1cccc(C(=O)Nc2ccc3nc(N4CCOCC4)cc(C)c3c2)c1 | 91.3 | 91.2 | 79.4 | 100.8 | 47.1
COC(=O)c1ccc(Sc2nnnn2-c2ccccc2)c([N+](=O)[O-])c1 | 6.2 | 6.0* | . | . | .
COc1cc2c(C(=O)N3CCN(c4cccc(Cl)c4)CC3)cn(C)c(=O)c2cc1OC | 35.3 | 34.4 | . | . | .
COc1ccc(OC)c(C2/C(=C(/O)c3cnn(-c4ccccc4)c3C)C(=O)C(=O)N2CCN(C)C)c1 (centres undefined) | . | . | 110.0 | 100.4 | 100.2
SMILES | PTEN del growth | bCat KO growth | HUVEC inhibit | Fibroblast inh | H69AR inhibit
CCOc1ccc(C(=O)c2ccc(OCC)c(N)c2)cc1N | 22.0 | 14.4 | 55.4 | 89.9 | 13.3*
Cc1cc(C)c2c(n1)nn1c(NCCN3CCOCC3)cc(C)nc21 | 88.0 | 90.0 | 94.0 | 105.3 | 87.5
CCOC(=O)Nc1ccc2c(c1)N(C(=O)CN1CCN(C)CC1)c1ccccc1S2 | 76.6 | 95.1 | . | . | .
Cc1ccc(Cn2c(SCC(=O)Nc3cc(C)on3)nc3ccccc3c2=O)cc1 | 84.9 | 82.0 | 52.7 | 35.9* | 16.7*
C=CCn1c(SCC(=O)c2c(N)n(C)c(=O)n(C)c2=O)nc2sc(C)c(C)c2c1=O | 94.0 | 98.6 | . | . | .
Cc1ccccc1CS(=O)(=O)c1nnc([C@H](Cc2ccccc2)NC(=O)OC(C)(C)C)o1 | 2.8* | 3.5* | 62.2 | 5.5* | 1.2*
